Like-named read-outs stand apart in the source and are kept apart here.
How the values were obtained:
[1] = system: RNA Pol II CTD Serine 2 phosphorylation; experiment: RNA Pol II CTD phosphorylation by immunoblot; assay type: cell-based, human; conditions: MOLT4 cells
Procedure, shortened: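 MOLT4 cells lysed on ice for 30 min in RIPA buffer (pH 7.4) with protease and phosphatase inhibitors and 2.5 U/mL nuclease. Lysate spun at 21,000g, 30 min, 4°C, and protein measured by BCA. Blots probed with anti-phospho-CTD Ser2 alongside total Pol II and tubulin. Infrared-labelled secondaries; blots imaged on Odyssey.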

CDK9 [2] = target: T1, CDK9 (Homo sapiens, UniProt P50750); experiment: Multiplexed quantitative mass spectrometry-based proteomics; assay type: cell-based; conditions: MOLT4 cells, 250nM, 2 hours, 4512 proteins quantified
Procedure, shortened: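 MOLT4 cells (RPMI-1640, 10% FBS, 1% Pen/Strep, 37°C, 5% CO₂) exposed to 250nM test compound for 2 hours. Proteins labelled with 10plex TMT isobaric tags and run on an Orbitrap Fusion using SPS-MS3. Threshold of 2 peptides per protein. Log fold-change vs p-value plotted. n=3 biological replicates.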

PCTAIRE1,PCTAIRE3 = experiment: Kinativ live cell chemical proteomics; assay type: cell-based, human; conditions: live cell treatment, 0.25μM
CDK10 [3] = target: T2, CDK10 (Homo sapiens, UniProt Q15131); experiment: CDK10 degradation by immunoblot; assay type: cell-based; conditions: MOLT4 cells
Procedure, shortened: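 MOLT4 cells treated with test compound were lysed in RIPA buffer (pH 7.4) with protease and phosphatase inhibitors and nuclease for 30 min on ice. Lysates were clarified at 21,000g for 30 min at 4°C and quantified by BCA. CDK10 was immunoblotted and detected with infrared-labelled secondary antibodies.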

CDK7 mRNA = experiment: qPCR of mRNA levels; assay type: cell-based, human; conditions: MOLT4 cells, 250nM, 8 hours
PCTAIRE2,PCTAIRE3 = experiment: Kinativ live cell chemical proteomics; assay type: cell-based, human; conditions: live cell treatment, 0.25μM
[4] = system: panel of eleven different leukemia cancer cell lines; experiment: Proliferation in leukemia cell line panel; assay type: cell-based
MCL-1 = MCL-1 protein level by immunoblot; assay type: cell-based, human; conditions: wildtype MOLT4 cells, 250 nM time course
Procedure, shortened: (§1)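 Wildtype MOLT4 cells were treated with 250 nM test compound for the indicated times. They were lysed for 30 min on ice in RIPA buffer (pH 7.4) with protease and phosphatase inhibitors and nuclease. Lysates were clarified at 21,000g for 30 min at 4°C and protein measured by BCA. Blots were detected with infrared-labelled secondary antibodies.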

CDK1 mRNA = experiment: qPCR of mRNA levels; assay type: cell-based, human; conditions: MOLT4 cells, 250nM, 8 hours
CDK9 [5] = target: T1, CDK9; experiment: Bio-AT7519 pulldown target engagement; assay type: cell-based; conditions: 6 hours, 1μM, 500nM or 250nM
Procedure, shortened: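 Live wildtype or CRBN−/− MOLT4 cells were exposed to DMSO or test compound for 6 h, then PBS-washed and lysed (50 mM Tris-HCl pH 8.0, 150 mM NaCl, 1% NP-40, 5 mM EDTA, 1 mM DTT, protease/phosphatase inhibitors). Clarified lysate (input sampled) was rotated overnight at 4°C with 1μM biotinylated AT7519, then captured on streptavidin resin for 3 h at 4°C. Beads were washed ×5, boiled, and immunoblotted.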

MOLT4 cells [6] = experiment: Apoptosis by immunoblot; assay type: cell-based, human; conditions: wildtype MOLT4 cells, 250 nM
Procedure, shortened: as §1

CDK1/CycB = CDK1/CycB (Homo sapiens, UniProt P06493); experiment: Z'LYTE in vitro kinase assay; assay type: biochemical
Procedure, shortened: (§2)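 Inhibition of the recombinant cyclin-bound CDK complex was measured in a Z'LYTE kinase assay run by a contract service at the Km concentration of ATP.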

CDK2/CycA = CDK2/CycA (Homo sapiens, UniProt P24941); experiment: Z'LYTE in vitro kinase assay; assay type: biochemical
Procedure, shortened: as §2

MOLT4 cells [7] = experiment: Proliferation assay; assay type: cell-based, human; conditions: for IC50: read-out: proliferation IC50
CDK9 [8] = target: T1, CDK9; experiment: CDK9 degradation by immunoblot; assay type: cell-based
CDK7/CycH/MNAT1 = CDK7/CycH/MNAT1 (Homo sapiens, UniProt P50613); experiment: Adapta Eu in vitro kinase assay; assay type: biochemical
CDK9/CycT1 = CDK9/CycT1 (Homo sapiens, UniProt P50750); experiment: Adapta Eu in vitro kinase assay; assay type: biochemical
CRBN−/− MOLT4 cells = experiment: Proliferation assay; assay type: cell-based; conditions: Homo sapiens, MOLT-4, 72 h, read-out: proliferation IC50
Procedure, shortened: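 CRBN−/− MOLT4 cells were exposed to a range of test compound concentrations for 72 h. Viability was measured with CellTiter-Glo, and IC50 was derived by non-linear regression curve fitting.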

PCTAIRE2 = PCTAIRE2 (Homo sapiens, UniProt Q00537); experiment: Kinativ live cell chemical proteomics; assay type: cell-based; conditions: live cell treatment, 0.25μM
CDK9 [9] = target: T1, CDK9; experiment: Kinativ live cell chemical proteomics; assay type: cell-based; conditions: CRBN−/− MOLT4 cells, live cell treatment, 0.25μM
Procedure, shortened: (§3)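 Test compound was applied to intact MOLT4 cells (CRBN−/− or wildtype). Cells were then sonicated in 50 mM HEPES pH 7.5, 150 mM NaCl, 0.1% Triton X-100 with phosphatase inhibitors, and cleared. Lysate was labelled with desthiobiotin-ATP acylphosphate probe (20 μM final) for 10 min. Samples were reduced and alkylated for LC-MS/MS, and % inhibition was calculated from integrated peak areas against DMSO controls.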

GSK3A = GSK3A (Homo sapiens, UniProt P49840); experiment: Kinativ live cell chemical proteomics; assay type: cell-based; conditions: live cell treatment, 0.25μM
Procedure, shortened: as §3

CDK9 [10] = target: T1, CDK9; experiment: Kinativ lysate chemical proteomics; assay type: binding; conditions: MOLT4 cell lysate, 1uM
Procedure, shortened: (§4)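 MOLT4 lysate (sonicated in HEPES pH 7.5/NaCl/Triton buffer, then gel-filtered) was incubated 15 min in duplicate with test compound added from a 100X DMSO stock, or with DMSO alone. Desthiobiotin-ATP acylphosphate probe (20 μM final) was then added for 10 min. Peptides were analysed by LC-MS/MS, and % inhibition was calculated as 1 − treated/control signal.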

CDK2 = CDK2 (Homo sapiens, UniProt P24941); experiment: Bio-AT7519 pulldown target engagement; assay type: cell-based; conditions: wildtype and CRBN−/− MOLT4 cells, 6 hours, 1μM, 500nM or 250nM
CDK7 = CDK7 (Homo sapiens, UniProt P50613); experiment: Bio-AT7519 pulldown target engagement; assay type: cell-based; conditions: wildtype and CRBN−/− MOLT4 cells, 6 hours, 1μM, 500nM or 250nM
CDK6 = CDK6 (Homo sapiens, UniProt Q00534); experiment: Kinativ live cell chemical proteomics; assay type: cell-based; conditions: live cell treatment, 0.25μM
MOLT4 cells [11] = experiment: Annexin V flow cytometry of apoptotic cells; assay type: cell-based, human; conditions: 250 nM, without washout
Procedure, shortened: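 MOLT4 cells were exposed to 250 nM test compound for 6 h, then either washed three times with media or left in compound, and collected 24 h later. Cells were PBS-washed, stained with FITC annexin V in HEPES/NaCl/CaCl₂ binding buffer (pH 7.4) at room temperature, and propidium iodide was added just before flow cytometry. Results are means ± s.d. of 3 biological replicates.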

CDK9 [12] = target: T1, CDK9; experiment: Kinomescan profiling; assay type: binding; conditions: 1μM
DYRK1B = DYRK1B (Homo sapiens, UniProt Q9Y463); experiment: Kinomescan profiling; assay type: binding; conditions: 1μM
CDK10 [13] = target: T2, CDK10; experiment: Kinativ lysate chemical proteomics; assay type: binding; conditions: MOLT4 cell lysate, 1uM
Procedure, shortened: as §4

panel of 468 kinases = experiment: Kinomescan kinome selectivity profiling; assay type: binding; conditions: Kinomescan at 1μM
[14] = 6-hour treatment then compound washout
[15] = wildtype and CRBN−/− MOLT4 cells

T1 sequence (P50750 whole entry, the tested form may be a part): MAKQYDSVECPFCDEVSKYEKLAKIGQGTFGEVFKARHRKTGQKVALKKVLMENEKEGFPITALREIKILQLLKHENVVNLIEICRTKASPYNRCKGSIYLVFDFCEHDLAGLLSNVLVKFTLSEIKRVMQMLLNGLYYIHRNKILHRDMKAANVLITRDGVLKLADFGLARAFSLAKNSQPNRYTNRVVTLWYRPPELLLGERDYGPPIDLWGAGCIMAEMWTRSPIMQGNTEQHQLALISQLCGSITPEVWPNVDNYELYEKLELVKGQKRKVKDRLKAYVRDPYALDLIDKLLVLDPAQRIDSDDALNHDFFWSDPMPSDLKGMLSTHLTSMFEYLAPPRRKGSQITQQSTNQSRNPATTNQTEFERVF
Chain of GSK3A (P49840 whole entry): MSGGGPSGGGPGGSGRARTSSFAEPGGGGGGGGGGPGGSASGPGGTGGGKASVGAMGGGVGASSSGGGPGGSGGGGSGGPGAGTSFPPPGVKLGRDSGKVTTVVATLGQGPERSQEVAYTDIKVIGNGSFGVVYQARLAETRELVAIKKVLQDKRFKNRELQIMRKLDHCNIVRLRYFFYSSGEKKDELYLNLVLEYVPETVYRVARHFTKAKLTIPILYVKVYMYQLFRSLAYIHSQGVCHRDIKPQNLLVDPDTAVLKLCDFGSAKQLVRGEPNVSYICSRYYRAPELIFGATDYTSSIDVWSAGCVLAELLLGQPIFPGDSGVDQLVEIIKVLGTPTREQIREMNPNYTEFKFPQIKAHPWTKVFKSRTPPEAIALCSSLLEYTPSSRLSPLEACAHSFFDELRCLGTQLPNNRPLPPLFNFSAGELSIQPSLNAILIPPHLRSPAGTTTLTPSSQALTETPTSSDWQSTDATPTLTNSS
Chain of CDK6 (Q00534 whole entry): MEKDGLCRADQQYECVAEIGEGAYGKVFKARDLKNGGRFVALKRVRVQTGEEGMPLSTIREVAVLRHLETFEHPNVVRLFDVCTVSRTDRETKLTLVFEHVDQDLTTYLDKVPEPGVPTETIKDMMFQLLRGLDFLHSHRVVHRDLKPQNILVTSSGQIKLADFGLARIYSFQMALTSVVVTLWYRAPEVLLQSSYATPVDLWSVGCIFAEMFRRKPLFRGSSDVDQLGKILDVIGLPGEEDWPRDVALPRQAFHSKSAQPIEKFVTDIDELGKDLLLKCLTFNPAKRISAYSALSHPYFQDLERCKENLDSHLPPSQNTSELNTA
Chain of PCTAIRE2 (Q00537 whole entry): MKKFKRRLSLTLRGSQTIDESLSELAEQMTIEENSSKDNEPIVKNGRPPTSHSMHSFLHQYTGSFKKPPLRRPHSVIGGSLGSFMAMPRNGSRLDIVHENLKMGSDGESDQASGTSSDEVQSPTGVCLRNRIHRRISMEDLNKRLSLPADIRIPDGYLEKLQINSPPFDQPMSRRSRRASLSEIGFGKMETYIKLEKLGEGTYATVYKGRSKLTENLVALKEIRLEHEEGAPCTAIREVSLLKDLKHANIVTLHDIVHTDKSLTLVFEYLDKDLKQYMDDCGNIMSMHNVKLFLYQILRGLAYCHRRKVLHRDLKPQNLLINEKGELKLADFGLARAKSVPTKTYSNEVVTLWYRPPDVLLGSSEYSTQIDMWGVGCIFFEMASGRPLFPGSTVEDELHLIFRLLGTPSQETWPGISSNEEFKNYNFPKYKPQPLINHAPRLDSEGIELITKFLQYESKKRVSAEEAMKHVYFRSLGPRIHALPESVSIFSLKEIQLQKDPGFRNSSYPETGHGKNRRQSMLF
Chain of CDK7/CycH/MNAT1 (P50613 whole entry): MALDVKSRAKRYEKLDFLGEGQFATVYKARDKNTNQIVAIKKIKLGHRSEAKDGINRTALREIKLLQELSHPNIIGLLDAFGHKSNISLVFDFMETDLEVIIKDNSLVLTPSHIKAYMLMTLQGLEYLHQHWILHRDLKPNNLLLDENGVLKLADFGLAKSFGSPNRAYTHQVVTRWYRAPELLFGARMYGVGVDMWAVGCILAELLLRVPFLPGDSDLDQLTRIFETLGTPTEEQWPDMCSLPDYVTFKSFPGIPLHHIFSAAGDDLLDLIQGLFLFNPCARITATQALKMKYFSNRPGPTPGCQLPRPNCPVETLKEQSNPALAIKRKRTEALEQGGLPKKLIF
Chain of CDK7/CycH/MNAT1 (P51946 whole entry partner): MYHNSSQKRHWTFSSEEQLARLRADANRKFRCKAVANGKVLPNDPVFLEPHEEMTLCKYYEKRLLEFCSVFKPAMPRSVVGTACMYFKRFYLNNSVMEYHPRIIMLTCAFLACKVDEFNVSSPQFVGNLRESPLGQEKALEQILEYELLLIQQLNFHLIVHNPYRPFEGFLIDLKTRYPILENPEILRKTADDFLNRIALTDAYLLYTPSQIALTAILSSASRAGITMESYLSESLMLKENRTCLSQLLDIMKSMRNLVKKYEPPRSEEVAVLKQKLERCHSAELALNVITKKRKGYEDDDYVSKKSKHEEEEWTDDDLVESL
Chain of CDK7/CycH/MNAT1 (P51948 whole entry partner): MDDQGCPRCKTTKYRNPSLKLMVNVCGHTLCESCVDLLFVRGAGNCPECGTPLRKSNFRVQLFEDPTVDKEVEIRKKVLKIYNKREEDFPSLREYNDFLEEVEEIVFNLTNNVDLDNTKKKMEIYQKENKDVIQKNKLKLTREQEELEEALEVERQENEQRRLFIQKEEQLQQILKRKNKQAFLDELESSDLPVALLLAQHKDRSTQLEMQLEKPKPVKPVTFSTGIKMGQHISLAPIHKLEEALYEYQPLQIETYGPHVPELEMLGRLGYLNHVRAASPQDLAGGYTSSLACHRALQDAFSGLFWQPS
T2 sequence (Q15131 whole entry): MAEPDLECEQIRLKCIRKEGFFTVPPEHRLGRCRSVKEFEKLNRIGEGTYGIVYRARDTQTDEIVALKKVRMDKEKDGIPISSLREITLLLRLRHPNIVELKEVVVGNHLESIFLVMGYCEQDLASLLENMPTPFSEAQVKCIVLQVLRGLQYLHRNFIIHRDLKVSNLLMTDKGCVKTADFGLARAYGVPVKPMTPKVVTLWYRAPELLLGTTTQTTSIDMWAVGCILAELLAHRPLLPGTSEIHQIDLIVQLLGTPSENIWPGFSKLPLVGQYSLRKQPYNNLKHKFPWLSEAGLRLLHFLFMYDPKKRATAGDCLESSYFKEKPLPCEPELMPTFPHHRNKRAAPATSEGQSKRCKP
Chain of CDK9/CycT1 (P50750 whole entry): as the sequence (P50750 whole entry, the tested form may be a part) above
Chain of CDK9/CycT1 (O60563 whole entry partner): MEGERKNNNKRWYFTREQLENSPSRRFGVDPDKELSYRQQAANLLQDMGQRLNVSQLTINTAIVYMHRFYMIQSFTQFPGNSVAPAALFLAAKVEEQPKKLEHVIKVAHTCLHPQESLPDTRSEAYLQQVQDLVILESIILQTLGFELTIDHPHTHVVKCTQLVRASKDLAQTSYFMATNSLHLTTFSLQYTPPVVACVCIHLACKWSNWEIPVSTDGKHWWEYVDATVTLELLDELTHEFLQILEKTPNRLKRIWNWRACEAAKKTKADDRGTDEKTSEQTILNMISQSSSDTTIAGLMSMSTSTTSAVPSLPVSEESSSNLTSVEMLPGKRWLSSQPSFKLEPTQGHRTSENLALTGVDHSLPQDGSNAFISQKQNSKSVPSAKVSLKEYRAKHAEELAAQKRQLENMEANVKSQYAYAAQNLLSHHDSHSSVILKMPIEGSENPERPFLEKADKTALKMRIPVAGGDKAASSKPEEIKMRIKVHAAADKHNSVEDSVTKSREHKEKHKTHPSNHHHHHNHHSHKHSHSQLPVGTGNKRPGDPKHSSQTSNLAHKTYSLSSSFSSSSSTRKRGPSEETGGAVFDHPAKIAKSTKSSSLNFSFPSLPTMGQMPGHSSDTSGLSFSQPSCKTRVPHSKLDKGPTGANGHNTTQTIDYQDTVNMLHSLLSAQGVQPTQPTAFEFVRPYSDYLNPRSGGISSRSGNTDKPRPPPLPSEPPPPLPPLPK
Chain of CDK1/CycB (P06493 whole entry): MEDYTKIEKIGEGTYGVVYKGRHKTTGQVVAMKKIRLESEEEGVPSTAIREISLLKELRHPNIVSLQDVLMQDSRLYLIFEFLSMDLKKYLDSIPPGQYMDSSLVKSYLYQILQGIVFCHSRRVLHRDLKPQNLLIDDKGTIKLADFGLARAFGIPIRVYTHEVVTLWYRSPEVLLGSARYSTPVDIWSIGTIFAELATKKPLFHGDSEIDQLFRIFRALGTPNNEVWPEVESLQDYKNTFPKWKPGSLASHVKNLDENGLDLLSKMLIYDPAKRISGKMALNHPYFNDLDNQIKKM
Chain of CDK1/CycB (P14635 whole entry partner): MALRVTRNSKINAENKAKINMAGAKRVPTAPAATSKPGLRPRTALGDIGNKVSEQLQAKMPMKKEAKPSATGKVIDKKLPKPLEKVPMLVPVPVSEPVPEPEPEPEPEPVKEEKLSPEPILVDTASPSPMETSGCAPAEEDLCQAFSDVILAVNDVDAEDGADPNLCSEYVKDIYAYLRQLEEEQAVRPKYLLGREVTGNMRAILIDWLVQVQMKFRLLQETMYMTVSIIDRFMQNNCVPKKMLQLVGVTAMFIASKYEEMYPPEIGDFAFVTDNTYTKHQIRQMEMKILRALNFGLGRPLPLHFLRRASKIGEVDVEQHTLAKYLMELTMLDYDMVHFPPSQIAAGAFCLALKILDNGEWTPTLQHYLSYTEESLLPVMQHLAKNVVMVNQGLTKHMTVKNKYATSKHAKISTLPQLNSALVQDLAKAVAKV
Chain of CDK7 (P50613 whole entry): as the sequence (P50613 whole entry) above

CC(C)(C)c1cnc(CSc2cnc(NC(=O)C3CCN(CC(=O)NCCOCCOCCOCCNc4cccc5c4C(=O)N(C4CCC(=O)NC4=O)C5=O)CC3)s2)o1 (stereo not drawn) [THAL-SNS-032]
phosphorylation of RNA Pol II CTD Serine 2 [1]: inhibited phosphorylation of Serine 2 in a concentration and time-dependent manner
CDK9 abundance in proteome-wide analysis (CDK9 [2]): most depleted protein out of 4512 proteins
percent inhibited PCTAIRE1,PCTAIRE3 (Lys2) labeling (PCTAIRE1,PCTAIRE3; CRBN−/− MOLT4 cells): 11.4%
percent inhibited PCTAIRE1,PCTAIRE3 (Lys2) labeling (PCTAIRE1,PCTAIRE3; Wildtype MOLT4 cells): 16.3%
CDK10 degradation (CDK10 [3]): partial degradation
CDK7 mRNA level relative to DMSO-treated (CDK7 mRNA): around 20%
percent inhibited PCTAIRE2,PCTAIRE3 (Lys1) labeling (PCTAIRE2,PCTAIRE3; CRBN−/− MOLT4 cells): 16%
percent inhibited PCTAIRE2,PCTAIRE3 (Lys1) labeling (PCTAIRE2,PCTAIRE3; Wildtype MOLT4 cells): 22.1%
inhibition of proliferation compared to SNS-032 [4]: more potent inhibition of proliferation as compared to SNS-032
MCL-1 protein level (MCL-1): loss of MCL-1
CDK1 mRNA level relative to DMSO-treated (CDK1 mRNA): around 20%
CDK9 engagement (bio-AT7519 competition) (CDK9 [5]; CRBN−/− MOLT4 cells only): little to no engagement
time to induction of apoptosis (PARP and Caspase-3 cleavage) (MOLT4 cells [6]): ≤ 4 h
IC50 (CDK1/CycB): 0.171 µM
IC50 (CDK2/CycA): 0.062 µM
viability after washout (MOLT4 cells [7]; 250nM, 6 hours treatment then washout, 72 hours of growth): more profound decrease in viability after washout compared to NVP-2 or SNS-032
IC50 (MOLT4 cells [7]; Homo sapiens, MOLT-4, 72 h): 0.05 µM
time for CDK9 levels to return to baseline after washout (CDK9 [8]; [14]): 36 h
time of partial rebound of CDK9 levels after washout (CDK9 [8]; [14]): ≤ 12 h
time to complete CDK9 degradation (CDK9 [8]; MOLT4 cells, 250 nM): 2 h
persistence of CDK9 degradation (CDK9 [8]; MOLT4 cells, 250nM time course): at least 24 hours
concentration inducing complete CDK9 degradation (CDK9 [8]; MOLT4 cells, 6-hour treatment): 250 nM
concentration at which CDK9 degradation decreases (hook effect) (CDK9 [8]; MOLT4 cells, 6 hours): ≥ 5 µM
IC50 (CDK7/CycH/MNAT1): 0.398 µM
IC50 (CDK9/CycT1): 0.004 µM
IC50 (CRBN−/− MOLT4 cells): 3.63 µM

COC[C@@H](C)NC1CCC(Nc2cc(-c3cccc(NCC4(C#N)CCOCC4)n3)c(Cl)cn2)CC1 (stereo partly drawn) [NVP-2]
phosphorylation of RNA Pol II CTD Serine 2 [1]: inhibited in a concentration dependent manner
percent inhibited PCTAIRE2 (Lys2) labeling (PCTAIRE2; CRBN−/− MOLT4 cells): 10.3%
percent inhibited PCTAIRE2 (Lys2) labeling (PCTAIRE2; Wildtype MOLT4 cells): 8.1%
percent inhibited PCTAIRE1,PCTAIRE3 (Lys2) labeling (PCTAIRE1,PCTAIRE3; CRBN−/− MOLT4 cells): −5.2%
percent inhibited PCTAIRE1,PCTAIRE3 (Lys2) labeling (PCTAIRE1,PCTAIRE3; Wildtype MOLT4 cells): −30.5%
percent inhibited CDK9 (Lys2) labeling (CDK9 [9]): ~63%
percent inhibited GSK3A (Lys2) labeling (GSK3A; CRBN−/− MOLT4 cells): 10%
percent inhibited GSK3A (Lys2) labeling (GSK3A; Wildtype MOLT4 cells): 5.8%
percent inhibited PCTAIRE2,PCTAIRE3 (Lys1) labeling (PCTAIRE2,PCTAIRE3; CRBN−/− MOLT4 cells): −15%
percent inhibited PCTAIRE2,PCTAIRE3 (Lys1) labeling (PCTAIRE2,PCTAIRE3; Wildtype MOLT4 cells): −4.7%
MCL-1 protein level (MCL-1): MCL-1 loss was observed
CDK9 engagement in lysate (CDK9 [10]): strongly engaged
CDK2 engagement (bio-AT7519 competition) (CDK2): unaffected
CDK9 engagement (bio-AT7519 competition) (CDK9 [5]; [15]): engages CDK9 in wildtype and CRBN−/− MOLT4 cells at all concentrations tested
time to induction of apoptosis (PARP and Caspase-3 cleavage) (MOLT4 cells [6]): ≤ 4 h
CDK7 engagement (bio-AT7519 competition) (CDK7): unaffected
IC50 (MOLT4 cells [7]; wild-type MOLT4, 72 hours, CellTiter Glo): 0.009 µM
percent inhibited CDK6 (Lys2) labeling (CDK6; CRBN−/− MOLT4 cells): −8.6%
percent inhibited CDK6 (Lys2) labeling (CDK6; Wildtype MOLT4 cells): −10%
Annexin V positive cells (MOLT4 cells [11]): ~100%
Kinomescan inhibition of CDK9 (CDK9 [12]): greater than 99%
Kinomescan inhibition of DYRK1B (DYRK1B): greater than 99%
IC50 (CDK7/CycH/MNAT1; read-out: CDK7 IC50, Km ATP): > 10 µM
IC50 (CDK9/CycT1; read-out: IC50 CDK9/CycT kinase activity, Km ATP): < 0.000514 µM
CDK10 engagement in lysate (CDK10 [13]): strongly engaged
S(1) score (panel of 468 kinases): 0.005

CC(C)(C)c1cnc(CSc2cnc(NC(=O)C3CCNCC3)s2)o1 [SNS-032, N-[5-[[[5-(1,1-Dimethylethyl)-2-oxazolyl]methyl]thio]-2-thiazolyl]-4-piperidinecarboxamide]
phosphorylation of RNA Pol II CTD Serine 2 [1]: inhibited in a concentration dependent manner
percent inhibited PCTAIRE2,PCTAIRE3 (Lys1) labeling (PCTAIRE2,PCTAIRE3; CRBN−/− MOLT4 cells): 75.4%
CDK9 engagement (bio-AT7519 competition) (CDK9 [5]; [15]): showed engagement
time to induction of apoptosis (PARP and Caspase-3 cleavage) (MOLT4 cells [6]): ≤ 4 h
IC50 (MOLT4 cells [7]; Homo sapiens, MOLT-4, 72 h): 0.173 µM

Source: publication PMC5912898 (Nature chemical biology, 2017)
